Source: PubChem (several laboratories)
Most compounds without a hit are left out; they make up all but 1.7% or so of the library.
NTR1 agonist: NTR1 (human) agonism | P30989 | NTR1-U2OS beta-arrestin-GFP spot imaging, agonist mode | activation, % at 20 µM | 0.17% of 330,000 active | AID 493036;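 active means activation at or above 40% of the spot to cytoplasm intensity ratio, with at least 20 cells analyzed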
SR-BI HDL uptake: inhibitors of mouse SR-BI mediated HDL lipid uptake; ldlA[mSR-BI] CHO cells, DiI-HDL uptake fluorescence, 3 h; inhibition, % at 12.5 µM; 0.96% of 320,000 active;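 active means mean replicate inhibition of at least 70% and a set share of replicates each scoring 70 or more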
Target sequence (Q61009 whole entry, looked up): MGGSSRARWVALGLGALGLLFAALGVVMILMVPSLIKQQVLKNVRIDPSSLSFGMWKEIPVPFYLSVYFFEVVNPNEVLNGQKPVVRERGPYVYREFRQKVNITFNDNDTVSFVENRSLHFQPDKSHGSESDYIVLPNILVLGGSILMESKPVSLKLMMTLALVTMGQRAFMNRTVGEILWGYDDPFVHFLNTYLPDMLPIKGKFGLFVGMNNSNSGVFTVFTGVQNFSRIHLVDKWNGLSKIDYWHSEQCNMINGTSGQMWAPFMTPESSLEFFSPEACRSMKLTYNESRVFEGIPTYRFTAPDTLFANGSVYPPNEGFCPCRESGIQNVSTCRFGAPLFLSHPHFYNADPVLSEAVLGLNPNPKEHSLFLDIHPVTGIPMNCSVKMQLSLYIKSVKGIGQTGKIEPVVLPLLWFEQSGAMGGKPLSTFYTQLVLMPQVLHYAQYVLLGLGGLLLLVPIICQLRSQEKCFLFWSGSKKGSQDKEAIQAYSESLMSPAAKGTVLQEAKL
CaV13 ICDI inh: Disruptors of the CACNA1D IQ motif to Ca2+-dependent inactivation inhibitor domain association, primary screening, Förster resonance energy transfer in intact living …; inhibition, % at 12.3 µM; HEK cells, CFP/YFP FRET ICDI-IQ, plate reader, 10 min; percent FRET-ratio fall versus neutral wells; AID 743397; 0.098% of 340,000 active;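 active means mean replicate inhibition of at least 30% and at least 1% of replicates passing that level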
V-ATPase pHluor: regulators of yeast V-ATPase proton transport | 0.37% of 350,000 active | S. cerevisiae, pHLuorin cytosolic pH fluorescence | AID 504577 | response, % at 10 µM; in the data active means response mostly above about 7.3%, no sharp cut-off; inactive means mostly below about 5.4%; further: actives read high
SR-BI uptake up: enhances SR-BI lipid uptake from DiI-HDL | CHO ldlA[mSR-BI] cells, DiI-HDL uptake fluorescence, 3 h; 100 = double the neutral-control signal | activation, % at 12.5 µM | 0.096% of 320,000 active | AID 504775;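 active means mean replicate activation of at least 60% and every replicate at or above 60%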
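Test system: SR-BI-overexpressing, LDLR-lacking CHO cells; Also added: labelled HDL, 10 µg/mL; Measured by: bottom-read cell fluorescence after medium removal, ex 550/em 595 nm; Timing: 3 h uptake period with compound, 37 °C; Buffer or medium: F12, 0.5% BSA, 25 mM HEPES; Doses: single compound concentration, delivered by pin transfer.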
Vif inh: HIV Vif inhibition; HEK293T cells, Vif self-association by quenched fluorescence, imaging, 24 h; inhibition, % at 7.49 µM; 0.35% of 340,000 active; AID 602346; in the data active means inhibition above about 50%, passing the limit was not always enough
Large screens that a line does not name were inactive; ! = not active in a repeat.

COc1ccccc1CNC(=O)c1oc2ccc(S(=O)(=O)N3CCOCC3)cc2c1C	none (no result: SR-BI HDL uptake, SR-BI uptake up)
Cc1ccc(C(=O)Nc2cc(Cl)ccc2N2CCCCC2)s1	SR-BI HDL uptake 77
COc1ccc(N(C(=O)CCl)C(C(=O)NC2CCCCC2)c2cccnc2)cc1 (stereo not given)	V-ATPase pHluor 15.1
O=C(Nc1ccc(NC(=O)c2cc3ccccc3o2)cc1)c1ccc2c(c1)OCCO2	SR-BI HDL uptake 73.2
CC(C)c1ccc(-c2nc(N3CCCC3)nc3n[nH]c(N)c23)cc1	none (no result: Vif inh)
CCC(C)Nc1ccc(NC(C)CC)cc1 (stereo not given)	none (no result: CaV13 ICDI inh)
COc1c(Br)cc(Br)cc1/C=N/NC(=O)c1cccnc1	none
Cc1cc(C(=O)CSc2nc(N)cc(=O)[nH]2)c(C)n1CCc1ccc(F)cc1	SR-BI HDL uptake 90 (no result: CaV13 ICDI inh)
Cc1[nH]n(-c2ccccc2)c(=O)c1/C=N/NC(=O)c1cccc(F)c1	SR-BI HDL uptake 132.4
COc1cc(-c2cc3nc(NCCOc4ccccc4)ccn3n2)cc(OC)c1OC	none (no result: NTR1 agonist, SR-BI HDL uptake, V-ATPase pHluor, SR-BI uptake up, Vif inh)
CCOC(=O)c1c(C)[nH]c(C(=O)N/N=C/c2cc([N+](=O)[O-])ccc2O)c1C	SR-BI HDL uptake 85.8
COc1cc(C(=O)Nc2ccc3c(c2)OCCO3)ccc1OC(F)F	SR-BI HDL uptake 78.6
Cn1cccc1C(=O)NC(=O)COC(=O)c1ccc(S(C)(=O)=O)c([N+](=O)[O-])c1	Vif inh inconclusive (no result: CaV13 ICDI inh)
C=CCNC(=S)N/N=C/c1ccc(-c2ccc(Br)cc2)o1	SR-BI HDL uptake 82
CCc1ccccc1S(=O)(=O)Cc1ccc(C(=O)N2CCN(c3ccccc3OC)CC2)o1	CaV13 ICDI inh 55.0
Cc1cc(-c2nnc(SCC(=O)c3ccc(Cl)cc3)o2)no1	Vif inh 91.5
CC(=O)c1c(C)[nH]c(C(=O)N2CCN(c3ccccn3)CC2)c1C	none
O=C(Nc1cc(Cl)ccc1Cl)P(=O)(O)c1ccccc1	Vif inh 57.3 (no result: NTR1 agonist)
COc1ccc(CC(=O)Nc2ccc(-c3noc(-c4cc(OC)c(OC)c(OC)c4)n3)cc2)cc1	Vif inh active
CCOC(=O)c1cc(C(=O)OCC)c(=O)[nH]c1N1CCCCC1	none
C/C(CC(=O)Nc1cccc(Br)c1)=N\NC(=O)c1ccc(O)cc1O	none
CCN(CC)c1ccc(C2Nc3cccc4cccc(c34)N2)c(O)c1	SR-BI HDL uptake 114
CC(C)C(=O)Nc1ccc(C(=O)N/N=C/C2CC3C=CC2C3)cc1 (stereo not given)	Vif inh 58
N#CCC(=O)Nc1ccc(C(=O)NCc2ccccn2)cc1	none (no result: Vif inh)
COc1ccc(C(=O)Nc2c(Cl)cc(Cl)cc2C(=O)NCc2ccco2)cc1	none
CCn1c(/C=C/c2ccccc2)nc2ccccc2c1=O	none
CC1=C(CC/C(C)=N/NC(N)=S)C(C)(C)CCC1	SR-BI HDL uptake 76
Cc1[nH]nc2c1C(c1ccc3c(c1)OCO3)N(Cc1ccccc1)C2=O (stereo not given)	none (no result: NTR1 agonist, SR-BI HDL uptake, V-ATPase pHluor, SR-BI uptake up, Vif inh)
COc1ccc(N=C2NC(=O)S/C2=C\c2ccc(N(C)C)cc2)cc1	Vif inh 104
CCOC(=O)c1c(C)[nH]c(C(=O)COC(=O)c2ccc(N3CCCC3=O)cc2)c1C	SR-BI uptake up 62.8
O=C(Nc1ccc(N2CCOCC2)c(Cl)c1)c1cc2ccccc2o1	SR-BI HDL uptake 84.9, Vif inh 91.6 (no result: CaV13 ICDI inh)
CCOC(=O)c1c(NC(=O)C2=C(C)NC(=S)NC2c2ccc(C)cc2)sc(C)c1C (stereo not given)	SR-BI HDL uptake 72
Cc1cc(-c2nnc(SCC(=O)Nc3cccc(F)c3)n2N)n[nH]1	none
NS(=O)(=O)c1ccc(NC(=O)COC(=O)Cc2c[nH]c3ccccc23)cc1	none
COC(=O)N/N=C/c1cccs1	none
O=C(CNCCc1ccc(F)cc1)Nc1cc(F)ccc1F	none
